Laboratory results reported in ChEMBL document CHEMBL1143121, “Is adamantane a suitable substituent to pre-organize the acid orientation in E-selectin antagonists?” (Bioorg Med Chem, 2008).

Assays:
[1] = target: T1, E-selectin (Homo sapiens) (UniProt P16581); experiment: Binding affinity to E-selectin relative to (2S,4S,5R,6R)-5-acetamido-2-((2R,3S,4S,5R,6R)-3,5-dihydroxy-2-(hydroxymethyl)-6-((1R,2R)-2-((2S,3S,4R,5S,6S)-3,4,5-trihydroxy-6-methyl-tetrahydro-2H-pyran-2-yloxy)cyclohexyloxy)-tetrahydro-2H-pyran-4-yloxy)-4-hydroxy-6-((1R,2R)-1,2,3-trihydroxypropyl)-tetrahydro-2H-pyran-2-carboxylic acid
T1 sequence (whole entry): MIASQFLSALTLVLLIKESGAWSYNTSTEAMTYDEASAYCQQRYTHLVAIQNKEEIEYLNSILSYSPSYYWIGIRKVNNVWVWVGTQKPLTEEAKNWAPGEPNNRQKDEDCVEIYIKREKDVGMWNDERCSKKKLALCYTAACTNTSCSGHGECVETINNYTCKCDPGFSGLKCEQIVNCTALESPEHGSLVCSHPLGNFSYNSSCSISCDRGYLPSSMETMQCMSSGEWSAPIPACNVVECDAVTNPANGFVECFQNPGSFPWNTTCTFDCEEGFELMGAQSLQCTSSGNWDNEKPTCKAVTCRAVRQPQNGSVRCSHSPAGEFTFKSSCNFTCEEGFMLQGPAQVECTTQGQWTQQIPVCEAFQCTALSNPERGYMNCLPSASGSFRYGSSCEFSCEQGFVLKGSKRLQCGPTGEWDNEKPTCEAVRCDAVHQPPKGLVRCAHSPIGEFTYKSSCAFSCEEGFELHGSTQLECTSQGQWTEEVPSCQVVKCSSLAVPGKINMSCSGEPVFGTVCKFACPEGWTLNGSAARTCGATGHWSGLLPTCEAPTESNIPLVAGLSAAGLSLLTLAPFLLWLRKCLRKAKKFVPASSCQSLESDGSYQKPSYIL
Method in brief: (§1)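 Competitive binding ELISA against E-selectin, run by a previously published procedure. A reference antagonist was included in the assay for relative comparison. The acid test compounds were purified by size exclusion chromatography to remove traces of polyanionic ion-exchange resin that could give false positives.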

E-selectin = target: T2, E-selectin (Homo sapiens, UniProt P16581); experiment: Binding affinity to E-selectin; method in brief: as §1
T2 sequence (P16581 whole entry): T1 sequence (whole entry)

Activity [1]	IC50 (E-selectin)	Compound
0.6		C[C@@H]1O[C@@H](O[C@@H]2CCCC[C@H]2O[C@@H]2O[C@H](CO)[C@H](O)[C@H](O[C@@H](Cc3ccccc3)C(=O)O)[C@H]2O)[C@@H](O)[C@H](O)[C@@H]1O
> 10		C[C@@H]1O[C@@H](O[C@@H]2CCCC[C@H]2O[C@@H]2O[C@H](CO)[C@H](O)[C@H](OCC(=O)O)[C@H]2O)[C@@H](O)[C@H](O)[C@@H]1O
> 10		C[C@@H]1O[C@@H](O[C@@H]2CCCC[C@H]2O[C@@H]2O[C@H](CO)[C@H](O)[C@H](O[C@H](C)C(=O)O)[C@H]2O)[C@@H](O)[C@H](O)[C@@H]1O
0.15		C[C@@H]1O[C@@H](O[C@@H]2CCCC[C@H]2O[C@@H]2O[C@H](CO)[C@H](O)[C@H](O[C@@H](CC3CCCCC3)C(=O)O)[C@H]2O)[C@@H](O)[C@H](O)[C@@H]1O
> 10		C[C@@H]1O[C@@H](O[C@@H]2CCCC[C@H]2O[C@@H]2O[C@H](CO)[C@H](O)[C@H](O[C@H](CC3CCCCC3)C(=O)O)[C@H]2O)[C@@H](O)[C@H](O)[C@@H]1O
	1000 µM	CC(=O)N[C@@H]1[C@@H](O[C@@H]2O[C@@H](C)[C@@H](O)[C@@H](O)[C@@H]2O)[C@H](O[C@@H]2O[C@H](CO)[C@H](O)[C@H](O[C@]3(C(=O)O)C[C@H](O)[C@@H](NC(C)=O)[C@H]([C@H](O)[C@H](O)CO)O3)[C@H]2O)[C@@H](CO)O[C@H]1O
	600 µM	CC(=O)N[C@H]1[C@H]([C@H](O)[C@H](O)CO)O[C@@](O[C@H]2[C@@H](O)[C@@H](CO)O[C@@H](O[C@@H]3CCCC[C@H]3O[C@@H]3O[C@@H](C)[C@@H](O)[C@@H](O)[C@@H]3O)[C@@H]2O)(C(=O)O)C[C@@H]1O
> 10		C[C@@H]1O[C@@H](O[C@@H]2CCCC[C@H]2O[C@@H]2O[C@H](CO)[C@H](O)[C@H](O[C@H](CC34CC5CC(CC(C5)C3)C4)C(=O)O)[C@H]2O)[C@@H](O)[C@H](O)[C@@H]1O
2.4		C[C@H](O[C@H]1[C@@H](O)[C@@H](CO)O[C@@H](O[C@@H]2CCCC[C@H]2O[C@@H]2O[C@@H](C)[C@@H](O)[C@@H](O)[C@@H]2O)[C@@H]1O)C(=O)O
> 10		C[C@@H]1O[C@@H](O[C@@H]2CCCC[C@H]2O[C@@H]2O[C@H](CO)[C@H](O)[C@H](O[C@H](Cc3ccccc3)C(=O)O)[C@H]2O)[C@@H](O)[C@H](O)[C@@H]1O
0.32		C[C@@H]1O[C@@H](O[C@@H]2CCCC[C@H]2O[C@@H]2O[C@H](CO)[C@H](O)[C@H](O[C@@H](CC34CC5CC(CC(C5)C3)C4)C(=O)O)[C@H]2O)[C@@H](O)[C@H](O)[C@@H]1O
